Assay outcomes as filed in PubChem BioAssay.
Tb MetRS inh = Trypanosoma brucei MetRS inhibition; purified T. brucei MetRS, ATP depletion, Kinase-Glo luminescence; inhibition, % at 11.9 µM; 360,000 compounds, 0.4% hits; AID 624268;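 active means inhibition above a per-plate cutoff of the control wells' mean inhibition plus 3 SD, cut at about 5.5% in these data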;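 further: 0% = DMSO wells median and 100% = median of wells with control inhibitor compound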
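Test system: purified T. brucei MetRS enzyme. Also added: ATP, methionine and E. coli bulk tRNA substrates. Compound: 11.9 µM single point. Schedule: 15 min enzyme-compound preincubation, 2 h reaction, 10 min detection, 25 °C. Signal: luciferase luminescence of residual ATP, Kinase-Glo. Evaluation: percent inhibition versus plate control medians. Controls: DMSO wells, low control.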
WT yeast gro inh = growth inhibition of WT yeast, mitochondrial fusion screen | inhibition, % at 10 µM | mitochondrial fusion phenotypic screen, WT strain | 190,000 compounds, 2.1% hits; in the data active means inhibition above about 58%; tested in S. cerevisiae
EBV gp42 inh = EBV gp42 inhibition; Fluorescence polarization binding assay, mP read-out; inhibition, % (tested at 21.74 µM); 220,000 compounds, 0.42% hits; in the data active means inhibition above about 50%
Target sequence (Q1HVG2 whole entry, looked up): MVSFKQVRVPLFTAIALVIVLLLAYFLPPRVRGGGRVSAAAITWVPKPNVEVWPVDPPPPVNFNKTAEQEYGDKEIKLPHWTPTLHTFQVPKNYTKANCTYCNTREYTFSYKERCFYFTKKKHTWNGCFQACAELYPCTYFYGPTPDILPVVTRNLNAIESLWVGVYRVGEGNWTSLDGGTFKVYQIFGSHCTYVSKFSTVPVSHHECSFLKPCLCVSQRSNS
CHOP inhibitor = CHOP inhibition in unfolded protein response; CHO-K1 CHOP-promoter luciferase, tunicamycin-induced, 15-18 h; inhibition, % at 10 µM; 220,000 compounds, 3.8% hits; AID 2732;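 active means compounds that reduced the stress-induced luciferase reporter signal by more than about 70% of percent inhibition, limit read from the data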;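 further: 0% = tunicamycin plus vehicle and 100% = wells without tunicamycin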
MPTP block = blocks calcium-induced mitochondrial swelling | AID 602449 | isolated mouse mitochondria, Ca2+ swelling absorbance, 30 min | 360,000 compounds, 1.4% hits | inhibition, % at 10 µM;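 active means inhibition of 50% or more, scaled per plate between neutral and stimulator controls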;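 further: 0% = DMSO wells given calcium and 100% = 1 mM EGTA wells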
NR3A LBD binder = modulators (binders) of human NR3A ligand-binding domain; NR3A LBD differential scanning fluorimetry, Tm shift; 0% = protein alone, 100% = glycine-bound protein; Tm shift relative to glycine control, % at 25 µM; 340,000 compounds, 2.5% hits;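 active means melting temperature shift of at least 10% of the positive control shift, at one fixed dose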
An asterisk follows results filed as active; . = no result given. A selection: hits, their analogues and other compounds. The true share with any hit is near 6.4%.

SMILES	Tb MetRS inh	WT yeast gro inh	EBV gp42 inh	CHOP inhibitor	MPTP block	NR3A LBD binder
O=C(Nc1cccc(S(=O)(=O)NC2=NCCC2)c1)c1cn(-c2ccccc2)nc1-c1ccc(F)cc1	0	.	.	.	0	12*
O=C(CSc1nc(-c2ccco2)cc(C(F)(F)F)n1)NCCc1ccccc1	-1	2	10	57	3	0
O=S(=O)(c1ccc2ccccc2c1)N1CCN(C(=S)Nc2ccc(F)c(Cl)c2)CC1	0	0	-7	18	29	19*
Cc1ccc(CCc2nnc(SCC(=O)Nc3cc(Cl)ccc3Cl)n2-c2ccccc2)o1	1	61*	-3	13	21	-13
COC(=O)c1cc(C#N)c(SCc2ccccc2)nc1C	0	28	-12	46	0	0
COc1ccc(OC)c(NC(=O)c2nnn(Cc3ccc(Br)cc3F)c2N)c1	0	1	5	88*	1	-1
Cc1ccc(S(=O)(=O)N2CCC(C(=O)NCCCn3ccnc3)CC2)cc1	0	.	.	.	-1	-2
Cc1ccc(C(=O)COC(=O)CSc2cccc3cccnc23)c(C)c1	-1	.	.	.	-2	3
O=C(NNC(=O)c1cc(OCC(F)(F)F)ccc1OCC(F)(F)F)c1ccc(Cl)c(Cl)c1	1	14	-7	82*	-4	-19
COc1ccc2oc(C(=O)N(C)Cc3ccc(OC(F)F)cc3)c(C)c2c1	-1	.	.	.	0	13*
O=C(NCCN1C(=O)S/C(=C\c2ccccc2)C1=O)C1CCN(S(=O)(=O)c2cccs2)CC1	0	-5	-8	19	5	15*
Cc1ccc(C(C)C)c(OCc2ccc(C(=O)N/N=C/c3cccc(O)c3O)cc2)c1	-1	-17	12	107*	6	24*
Cc1ccccc1C(=O)Nc1ccc2c(C#N)c3nc4ccccc4nc3n2c1	0	21	112*	96*	11	1
C=CC[C@@H](CC(=O)NCCO)C(=O)NC[C@@H](OC(=O)[C@H](CC=C)CC(=O)OC(C)(C)C)c1ccccc1	0	.	.	.	-1	1
COC(=O)c1ccc(NC(=O)CC(=O)Nc2ccc(C(=O)OC)cc2)cc1	-1	.	.	.	1	0
O=C(CCSc1ccccc1)Nc1ccc(OCc2ccccc2)cc1	-1	7	-6	75*	1	-8
O=[N+]([O-])c1cccc2ccc(/C=C/c3cccc(Br)c3)nc12	0	4	-20	9	0	23*
Oc1ccc(Nc2nc(-c3ccccc3O)nc3ccccc23)cc1	-1	.	.	.	2	36*
CCOc1ccc(CC(=O)NCc2ccc3c(c2)cc(C)n3C)cc1	0	-6	-11	-8	1	-2
Cc1ccc(NC(=S)NNc2ccc([N+](=O)[O-])cc2S(=O)(=O)Nc2ccccc2C(=O)O)cc1C	0	17	9	-30	9	26*
C[C@H]1COC2=C1C(=O)C(=O)c1c2ccc2c1CCCC2(C)C	-2	74*	-5	-8	0	-10
O=C(Nc1cccnc1)c1ccc(CSc2ccccc2)cc1	0	9	-10	-3	0	-11
CC1Cc2ccccc2N1c1ncnc2c1nnn2Cc1ccccc1 (stereo not given)	0	65*	0	73*	0	1
O=C(C1CCC(CNS(=O)(=O)c2cccc3nsnc23)CC1)N1CC=C(c2ccccc2)CC1 (stereo not given)	-1	24	3	72*	2	-1
Cc1occc1C(=O)Nc1nnc(-c2cccs2)s1	0	6	-14	81*	2	-17
SMILES	Tb MetRS inh	WT yeast gro inh	EBV gp42 inh	CHOP inhibitor	MPTP block	NR3A LBD binder
Cc1ccc(C(=O)c2ccc(O)cc2)cc1C	-1	-9	-6	56	8	1
Cc1cc(N=Nc2ccc(C)c(N=Nc3cc(C)c(N)cc3N)c2)c(N)cc1N	0	.	14	38	4	10*
CCCCNC(=S)N(C)/N=C/c1ccccc1F	0	51	9	77*	0	-1
Cc1cc2c(cc1C)NC(=O)CC(C(F)(F)C(F)(F)C(F)(F)F)=N2	0	-10	-20	73*	1	3
CCCCCCN1C[C@@H](O)[C@H](n2cc(COC(=O)c3ccccc3)nn2)C[C@@H]1c1ccc(C)cc1	-1	.	.	.	0	.
CC(=O)Nc1ccc(NC(=O)CSc2nnc(NC(=O)c3ccco3)s2)cc1	0	.	.	.	0	16*
CCC1=C(OC(=O)c2ccccc2)C(C)(C)C(c2ccccc2)OC1=O (stereo not given)	-1	56	-11	93*	3	14*
CCOC(=O)C1CCN(c2nc(-c3ccc(C)cc3)nc3ccccc23)CC1	-1	71*	-2	3	12	3
CC(=O)Nc1nc2n(n1)C(c1ccc(F)cc1)C=C(c1ccccc1)N2 (stereo not given)	0	15	33	10	-2	-3
O=C(c1noc2c1CCCC2)N1CCc2c([nH]c3ccccc23)C1c1ccccn1 (stereo not given)	0	27	8	12	3	-7
Brc1ccc2oc3c(N4CCOCC4)ncnc3c2c1	0	52	-3	60	1	-1
O=C(Oc1cccnc1)c1ccc([N+](=O)[O-])cc1Cl	0	11	-27	46	1	-4
CC(CN(C)Cc1ccccc1)OC(=O)c1ccc2c(c1)OCCO2 (stereo not given)	0	38	-19	54	-2	-1
COc1ccccc1NC(=O)c1cccs1	-1	.	-3	-13	1	-3
CC(O)CSc1nc2c(c(=O)n(C)c(=O)n2C)n1CCCc1ccccc1 (stereo not given)	-1	16	-2	-15	0	0
CCc1ccc(C(C(=O)NCc2ccc(OC)cc2)N(CCOC)C(=O)Cc2cccs2)cc1 (stereo not given)	-1	-1	-11	6	1	2
O=[N+]([O-])c1ccc(COc2cccc(CN3CCCC3)c2)cc1	-1	.	.	.	1	1
C[C@H](CO)N1C[C@H](C)[C@@H](CN(C)Cc2cccc(O)c2)OCc2cnnn2CCCC1=O	-2	.	.	.	1	.
Cc1sc2ncn(CCn3cnc4sc(C)c(C)c4c3=O)c(=O)c2c1C	-1	2	4	90*	22	0
CS(=O)(=O)Nc1nnc(Cc2ccccc2)s1	-1	-18	-11	1	-5	11*
Nc1c(C(=O)N/N=C/c2ccccc2)cnn1-c1ccccc1	-1	.	-4	1	0	15*
